Assay results reported in ChEMBL document CHEMBL3232877, “Synthesis and activity of tumor-homing peptide iRGD and histone deacetylase inhibitor valproic acid conjugate” (2014).
Positions of bridges follow the written chain, without caps; N, C: chain ends. Residues, ends and D or L forms follow the SMILES beside them. *: point of attachment. Pentanoyl(2-Pr) = CCCC(CCC)C(=O)*

Tests used:
Format in all cases: functional
[1] = system: DU-145; assay: Cytotoxicity against human DU145 cells assessed viable cells at 0.5 mM after 72 hrs by CCK-8 assay (reference value: 99.97 +/- 0.84 %)
How it was run: (§1)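 DU-145 cells exposed 72 h to drug or drug equivalent at 0.5 mM or 1.5 mM. Viable cells read by CCK-8, absorbance 450 nm (630 nm reference). Viability % = treated viable cells / mean of untreated group (set 100%); reported as mean ± SEM; one-way ANOVA with Tukey test.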

[2] = system: DU-145; assay: Cell cycle arrest in human DU145 cells assessed as accumulation of cells at G2 phase at 1.5 mM after 24 hrs by flow cytometry (reference value: 22.1 %)
[3] = system: DU-145; assay: Cell cycle arrest in human DU145 cells assessed as accumulation of cells at G1 phase at 1.5 mM after 24 hrs by flow cytometry (Rvb =64.7 %)
[4] = system: DU-145; assay: Cytotoxicity against human DU145 cells assessed viable cells at 1.5 mM after 72 hrs by CCK-8 assay (reference value: 100.00 +/- 2.47 %); how it was run: as §1

With `CCCC(CCC)C(=O)NCC(=O)N[C@@H](Cc1ccccc1)C(=O)N[C@@H](CC(C)C)C(=O)NCC(=O)N[C@H]1CSSC[C@@H](C(N)=O)NC(=O)[C@H](CC(=O)O)NC(=O)[C@@H]2CCCN2C(=O)CNC(=O)[C@H](CCCCN)NC(=O)[C@H](CC(=O)O)NC(=O)CNC(=O)[C@H](CCCNC(=N)N)NC1=O` ({Pentanoyl(2-Pr)}-GFLGCRGDKGPDC-NH2; disulfide 5-13) the Activity [1] was 69.3%, the Activity [2] was 15.7% and the Activity [3] was 76.3%. The Activity [4] was 38.96%.

`CC(C)C[C@H](NC(=O)[C@H](Cc1ccccc1)NC(=O)CN)C(=O)NCC(=O)N[C@H]1CSSC[C@@H](C(N)=O)NC(=O)[C@H](CC(=O)O)NC(=O)[C@@H]2CCCN2C(=O)CNC(=O)[C@H](CCCCN)NC(=O)[C@H](CC(=O)O)NC(=O)CNC(=O)[C@H](CCCNC(=N)N)NC1=O` (H-GFLGCRGDKGPDC-NH2; disulfide 5-13) gave an Activity [1] of 70.52%, an Activity [2] of 17.7% and an Activity [3] of 73.7%. The Activity [4] was 58.67%.

Work on `CCCC(CCC)C(=O)O` [VALPROIC ACID] yielded an Activity [1] of 99.56%, an Activity [2] of 25.8% and an Activity [3] of 62.5%. For the same molecule, the Activity [4] was 79.87%.
